In ChEMBL document CHEMBL1138564, “Microwave-induced synthesis and anti-microbial activities of 7,10,11,12-tetrahydrobenzo[c]acridin-8(9H)-one derivatives” (2009):
Values after ≈ are worked out from the molar mass of the structure shown. Active and inactive are the calls of the source. The rule behind the calls is not given here.

How the values were obtained:
Aliivibrio fischeri [1] = assay: Antimicrobial activity against Vibrio fischeri NCIM 2154 after 24 hrs by serial dilution method; type: functional; conditions: NCIM 2154, 24 h
Bacillus cereus [2] = assay: Antimicrobial activity against Bacillus cereus NCIM 2155 at 1000 ug/disk after 24 hrs by disk diffusion method; type: functional; conditions: NCIM 2155, 24 h, read-out: DIZ
Method in brief: (§1)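 Disc diffusion on Mueller–Hinton agar. 100 µl of bacterial suspension at 10⁸ CFU/ml is spread on the plate. Discs carry test compounds at two loadings, dissolved in DMSO; DMSO alone serves as negative control. Ofloxacin disc is the positive reference. Plates are incubated at 37 °C for 24 h, and the inhibition zone diameter is measured.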

Staphylococcus [3] = assay: Antimicrobial activity against Staphylococcus albus NCIM 2178 at 500 ug/disk after 24 hrs by disk diffusion method; type: functional
Method in brief: (§2)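 Disc diffusion. 100 µl of bacterial suspension at 10⁸ CFU/ml was spread on Mueller–Hinton agar. Discs loaded with test compound dissolved in DMSO were placed on the lawn, with a DMSO-only disc as negative control. Plates were incubated at 37 °C for 24 h, and the inhibition zone diameter was measured.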

Rhodotorula mucilaginosa [4] = assay: Antimicrobial activity against Rhodotorula rubra NCIM 3174 at 500 ug/disk after 72 hrs by disk diffusion method; type: functional; conditions: NCIM 3174, 72 h, read-out: DIZ
Method in brief: (§3)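 Fungal disc diffusion. 100 µl of suspension at 10⁶ CFU/ml was spread on Sabouraud's dextrose agar. Discs carrying test compound in DMSO were applied, with a DMSO-only disc as negative control. Plates were incubated at 27 °C for 72 h, and the zone of inhibition diameter was measured.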

Proteus vulgaris [5] = assay: Antimicrobial activity against Proteus vulgaris NCIM 2027 at 1000 ug/disk after 24 hrs by disk diffusion method; type: functional; method in brief: as §1
Escherichia coli [6] = assay: Antimicrobial activity against Escherichia coli NCIM 2065 at 1000 ug/disk after 24 hrs by disk diffusion method; type: functional; conditions: NCIM 2065, 24 h, read-out: DIZ; method in brief: as §1
[7] = system: Rhodococcus corynebacterioides; assay: Antimicrobial activity against Corynebacterium rubrum NCIM 2252 at 500 ug/disk after 24 hrs by disk diffusion method; type: functional; conditions: Rhodococcoides corynebacterioides; method in brief: as §1
Aspergillus flavus [8] = assay: Antimicrobial activity against Aspergillus flavus NCIM 902 after 72 hrs by serial dilution method; type: functional; conditions: NCIM 535, 72 h, in the assay text read “NCIM 535” for “NCIM 902”
Method in brief: (§4)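 MIC by broth dilution in Sabouraud's dextrose broth, only for fungi sensitive in disc diffusion. Two-fold serial dilutions of compounds are made in 1 ml broth per tube, range 3.9 to 1000. Inoculated tubes are incubated at 27 °C for 72 h.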

Salmonella typhimurium [9] = assay: Antimicrobial activity against Salmonella Typhimurium NCIM 2501 at 1000 ug/disk after 24 hrs by disk diffusion method; type: functional, Salmonella enterica subsp. enterica serovar Typhimurium; conditions: Salmonella enterica, NCIM 2501, 24 h; read-out: DIZ; method in brief: as §2
Bacillus subtilis [10] = assay: Antimicrobial activity against Bacillus subtilis NCIM 2063 at 1000 ug/disk after 24 hrs by disk diffusion method; type: functional; conditions: NCIM 2063, 24 h, read-out: DIZ; method in brief: as §1
Aspergillus parasiticus [11] = assay: Antimicrobial activity against Aspergillus parasiticus NCIM 904 after 72 hrs by serial dilution method; type: functional; conditions: NCIM 904, 72 h; method in brief: as §4
Bacillus cereus [12] = assay: Antimicrobial activity against Bacillus cereus NCIM 2155 at 500 ug/disk after 24 hrs by disk diffusion method; type: functional; conditions: NCIM 2155, 24 h, read-out: DIZ; method in brief: as §1
Penicillium chrysogenum = assay: Antimicrobial activity against Penicillium chrysogenum NCIM 707 at 500 ug/disk after 72 hrs by disk diffusion method; type: functional
Method in brief: (§5)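 Disc diffusion on Sabouraud's dextrose agar. 100 µl of fungal suspension at 10⁶ CFU/ml is spread on the plate. Discs carry test compounds at two loadings in DMSO; DMSO alone is the negative control. Clotrimazole disc is the positive reference. Plates are incubated at 27 °C for 72 h, and the zone of inhibition diameter is measured.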

Aliivibrio fischeri [13] = assay: Antimicrobial activity against Vibrio fischeri NCIM 2154 at 500 ug/disk after 24 hrs by disk diffusion method; type: functional; method in brief: as §2
Salmonella typhimurium [14] = assay: Antimicrobial activity against Salmonella Typhimurium NCIM 2501 at 500 ug/disk after 24 hrs by disk diffusion method; type: functional, Salmonella enterica subsp. enterica serovar Typhimurium; conditions: Salmonella enterica, NCIM 2501, 24 h; read-out: DIZ; method in brief: as §2
Staphylococcus [15] = assay: Antimicrobial activity against Staphylococcus albus NCIM 2178 at 1000 ug/disk after 24 hrs by disk diffusion method; type: functional; method in brief: as §2
Trichoderma viride [16] = assay: Antimicrobial activity against Trichoderma viride NCIM 1195 after 72 hrs by serial dilution method; type: functional; conditions: NCIM 1195, 72 h
Method in brief: (§6)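 MIC by broth dilution in Sabouraud's dextrose broth, run only on fungi found sensitive in the disc assay. Twofold serial dilutions were made in 1 ml broth per tube, covering 3.9 to 1000. Inoculated tubes were incubated at 27 °C for 72 h.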

Proteus vulgaris [17] = assay: Antimicrobial activity against Proteus vulgaris NCIM 2027 at 500 ug/disk after 24 hrs by disk diffusion method; type: functional; method in brief: as §1
[18] = system: Rhodococcus corynebacterioides; assay: Antimicrobial activity against Corynebacterium rubrum NCIM 2252 at 1000 ug/disk after 24 hrs by disk diffusion method; type: functional; conditions: Rhodococcoides corynebacterioides; method in brief: as §1
Lipomyces lipofer = assay: Antimicrobial activity against Lipomyces lipofer NCIM 3252 at 1000 ug/disk after 72 hrs by disk diffusion method; type: functional; method in brief: as §5
Aspergillus fumigatus = assay: Antimicrobial activity against Aspergillus fumigatus NCIM 902 at 500 ug/disk after 72 hrs by disk diffusion method; type: functional; method in brief: as §5
Trichoderma viride [19] = assay: Antimicrobial activity against Trichoderma viride NCIM 1195 at 1000 ug/disk after 72 hrs by disk diffusion method; type: functional; conditions: NCIM 1195, 72 h, read-out: DIZ; method in brief: as §3
Rhodotorula mucilaginosa [20] = assay: Antimicrobial activity against Rhodotorula rubra NCIM 3174 at 1000 ug/disk after 72 hrs by disk diffusion method; type: functional; conditions: NCIM 3174, 72 h, read-out: DIZ; method in brief: as §3
Aspergillus flavus [21] = assay: Antimicrobial activity against Aspergillus flavus NCIM 902 at 1000 ug/disk after 72 hrs by disk diffusion method; type: functional; conditions: NCIM 902, 72 h, read-out: DIZ; method in brief: as §5
Escherichia coli [22] = assay: Antimicrobial activity against Escherichia coli NCIM 2065 after 24 hrs by serial dilution method; type: functional; conditions: NCIM 2065, 24 h
Method in brief: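 Broth dilution MIC in nutrient broth, run only for organisms found sensitive in disc diffusion. Compounds are two-fold serially diluted in 1 ml sterile broth per tube, spanning 3.9 to 1000. Inoculated tubes are incubated at 37 °C for 24 h.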

Aspergillus flavus [23] = assay: Antimicrobial activity against Aspergillus flavus NCIM 902 at 500 ug/disk after 72 hrs by disk diffusion method; type: functional; conditions: NCIM 902, 72 h, read-out: DIZ; method in brief: as §5
Pseudomonas aeruginosa [24] = assay: Antimicrobial activity against Pseudomonas aeruginosa NCIM 2200 at 1000 ug/disk after 24 hrs by disk diffusion method; type: functional; method in brief: as §1
Pseudomonas aeruginosa [25] = assay: Antimicrobial activity against Pseudomonas aeruginosa NCIM 2200 at 500 ug/disk after 24 hrs by disk diffusion method; type: functional; method in brief: as §2
Klebsiella aerogenes = assay: Antimicrobial activity against Klebsiella aerogenes NCIM 2239 at 500 ug/disk after 24 hrs by disk diffusion method; type: functional; method in brief: as §1
Aspergillus parasiticus [26] = assay: Antimicrobial activity against Aspergillus parasiticus NCIM 904 at 1000 ug/disk after 72 hrs by disk diffusion method; type: functional; conditions: NCIM 904, 72 h, read-out: DIZ; method in brief: as §5
Bacillus subtilis [27] = assay: Antimicrobial activity against Bacillus subtilis NCIM 2063 at 500 ug/disk after 24 hrs by disk diffusion method; type: functional; method in brief: as §1
Rhodotorula mucilaginosa [28] = assay: Antimicrobial activity against Rhodotorula rubra NCIM 3174 after 72 hrs by serial dilution method; type: functional; conditions: NCIM 3174, 72 h; method in brief: as §6

MIC (Aspergillus flavus [8]) [µg/mL]	MIC (Aspergillus parasiticus [11]) [µg/mL]	MIC (Trichoderma viride [16]) [µg/mL]	MIC (Escherichia coli [22]) [µg/mL]	SMILES	MIC (Aliivibrio fischeri [1]) [µg/mL]	zone of inhibition at 1000 µg/disc (Bacillus cereus [2]) [mm]	diameter of the inhibition zone (DIZ) (Staphylococcus [3])	zone of inhibition at 500 µg/disc (Rhodotorula mucilaginosa [4]) [mm]	diameter of the inhibition zone (DIZ) (Proteus vulgaris [5])	zone of inhibition at 1000 µg/disc (Escherichia coli [6]) [mm]	zone of inhibition at 1000 µg/disc (Salmonella typhimurium [9]) [mm]	zone of inhibition at 1000 µg/disc (Bacillus subtilis [10]) [mm]	zone of inhibition at 500 µg/disc (Bacillus cereus [12]) [mm]	zone of inhibition at 500 µg/disc (Salmonella typhimurium [14]) [mm]	diameter of the inhibition zone (DIZ) (Staphylococcus [15])	diameter of the inhibition zone (DIZ) (Proteus vulgaris [17])	diameter of the inhibition zone (DIZ) (Aspergillus fumigatus)	zone of inhibition at 1000 µg/disc (Trichoderma viride [19]) [mm]	zone of inhibition at 1000 µg/disc (Rhodotorula mucilaginosa [20]) [mm]	zone of inhibition at 1000 µg/disc (Aspergillus flavus [21]) [mm]	also measured
62.5 (≈ 177 µM)	62.5 (≈ 177 µM)	31.2 (≈ 88.3 µM)	62.5 (≈ 177 µM)	CC1(C)CC(=O)C2=C(C1)Nc1c(ccc3ccccc13)C2c1ccccc1 (centres undefined)	125 (≈ 354 µM)	12	inactive	10	inactive	10	10	11	9	9	inactive	inactive	inactive	12	12	10	diameter of the inhibition zone (DIZ) [7]: inactive; diameter of the inhibition zone (DIZ) (Penicillium chrysogenum): inactive; diameter of the inhibition zone (DIZ) (Aliivibrio fischeri [13]): inactive; diameter of the inhibition zone (DIZ) [18]: inactive; diameter of the inhibition zone (DIZ) (Lipomyces lipofer): inactive; zone of inhibition at 500 µg/disc (Aspergillus flavus [23]): 9 mm; diameter of the inhibition zone (DIZ) (Pseudomonas aeruginosa [24]): inactive; diameter of the inhibition zone (DIZ) (Pseudomonas aeruginosa [25]): inactive; diameter of the inhibition zone (DIZ) (Klebsiella aerogenes): inactive; zone of inhibition at 1000 µg/disc (Aspergillus parasiticus [26]): 10 mm; zone of inhibition at 500 µg/disc (Bacillus subtilis [27]; NCIM 2063, 24 h, read-out: DIZ): 8 mm; MIC (Rhodotorula mucilaginosa [28]): 31.2 µg/mL (≈ 88.3 µM)
62.5 (≈ 161 µM)	31.2 (≈ 80.4 µM)	15.6 (≈ 40.2 µM)	125 (≈ 322 µM)	CC1(C)CC(=O)C2=C(C1)Nc1c(ccc3ccccc13)C2c1cccc(Cl)c1 (centres undefined)	125 (≈ 322 µM)	10	inactive	7	inactive	8	10	9	9	8	inactive	inactive	inactive	13	9	10	zone of inhibition at 500 µg/disc ([7]; NCIM 2252, 24 h, read-out: DIZ): 7 mm; zone of inhibition at 500 µg/disc (Penicillium chrysogenum; NCIM 707, 72 h, read-out: DIZ): 7 mm; zone of inhibition at 500 µg/disc (Aliivibrio fischeri [13]; NCIM 2154, 24 h, read-out: DIZ): 7 mm; zone of inhibition at 1000 µg/disc ([18]; NCIM 2252, 24 h, read-out: DIZ): 8 mm; zone of inhibition at 1000 µg/disc (Lipomyces lipofer; NCIM 3252, 72 h, read-out: DIZ): 8 mm; zone of inhibition at 500 µg/disc (Aspergillus flavus [23]): 9 mm; diameter of the inhibition zone (DIZ) (Pseudomonas aeruginosa [24]): inactive; diameter of the inhibition zone (DIZ) (Pseudomonas aeruginosa [25]): inactive; diameter of the inhibition zone (DIZ) (Klebsiella aerogenes): inactive; zone of inhibition at 1000 µg/disc (Aspergillus parasiticus [26]): 12 mm; diameter of the inhibition zone (DIZ) (Bacillus subtilis [27]): inactive; MIC (Rhodotorula mucilaginosa [28]): 62.5 µg/mL (≈ 161 µM)
